Reference: ChEMBL document CHEMBL4229371, “Discovery of [1,2,4]triazolo[3,4-b][1,3,4]thiadiazole derivatives as novel, potent and selective c-Met kinase inhibitors: Synthesis, SAR study, and biological activity” (Eur J Med Chem, 2018)

Tests used:
[1] = molecular target: T1, Hepatocyte growth factor receptor (Homo sapiens, UniProt P08581); test: Inhibition of GST-tagged human c-MET preincubated for 20 mins followed by [33P]-ATP addition and measured after 2 hrs by Hot-Spot kinase assay
SNU-5 = test: Antiproliferative activity against human SNU5 cells at 5 uM after 72 hrs by Cell Titer-Glo assay; format: functional
Summary of the method: (§1)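 Cell Titer-Glo viability assay. Exponentially growing cells were plated at 4000 per well in RPMI-1640 with 10% FPS and incubated 12 h at 37 °C in 5% CO2. Compound was then added at the indicated final concentrations and cells were held 72 h at 37 °C in 5% CO2. CTG reagent was applied for 10 min at room temperature. Inhibition % = (1 − Vsample/Vvehicle control) × 100.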

EBC-1 [2] = test: Antiproliferative activity against human EBC1 cells at 5 uM after 72 hrs by Cell Titer-Glo assay; format: functional; summary of the method: as §1
EBC-1 [3] = test: Antiproliferative activity against human EBC1 cells after 72 hrs by Cell Titer-Glo assay; format: functional, cell-based; conditions: EBC-1, 72 h; summary of the method: as §1
MKN-45 [4] = test: Antiproliferative activity against human MKN45 cells at 5 uM after 72 hrs by Cell Titer-Glo assay; format: functional; summary of the method: as §1
MKN-45 [5] = test: Antiproliferative activity against human MKN45 cells at 1 uM after 72 hrs by Cell Titer-Glo assay; format: functional; summary of the method: as §1
EBC-1 [6] = test: Antiproliferative activity against human EBC1 cells at 1 uM after 72 hrs by Cell Titer-Glo assay; format: functional; summary of the method: as §1
[7] = molecular target: ALK tyrosine kinase receptor (Homo sapiens) (UniProt Q9UM73); test: Inhibition of GST-tagged human ALK at 5 uM preincubated for 20 mins followed by [33P]-ATP addition measured after 2 hrs by Hot-Spot kinase assay
Summary of the method: (§2)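 Radiometric filter-binding assay with 5 nM human GST-tagged kinase and substrate. Buffer was 20 mM Hepes pH 7.5, 10 mM MgCl2, 1 mM EGTA, 0.02% Brij35, 0.02 mg/mL BSA, 0.1 mM Na3VO4, 2 mM DTT and 1% DMSO. Compound in DMSO was preincubated with kinase for 20 min at room temperature. 33P-ATP was then added and the reaction ran 2 h at room temperature. IC50 values came from curve fitting.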

[8] = molecular target: Mast/stem cell growth factor receptor Kit (Homo sapiens) (UniProt P10721); test: Inhibition of GST-tagged human c-KIT at 5 uM preincubated for 20 mins followed by [33P]-ATP addition measured after 2 hrs by Hot-Spot kinase assay; summary of the method: as §2
[9] = molecular target: Platelet-derived growth factor receptor alpha (Homo sapiens) (UniProt P16234); test: Inhibition of GST-tagged human PDGFRalpha at 5 uM preincubated for 20 mins followed by [33P]-ATP addition measured after 2 hrs by Hot-Spot kinase assay; summary of the method: as §2
[10] = molecular target: BDNF/NT-3 growth factors receptor (Homo sapiens) (UniProt Q16620); test: Inhibition of GST-tagged human TRKB at 5 uM preincubated for 20 mins followed by [33P]-ATP addition measured after 2 hrs by Hot-Spot kinase assay; summary of the method: as §2
[11] = molecular target: Tyrosine-protein kinase receptor UFO (Homo sapiens) (UniProt P30530); test: Inhibition of GST-tagged human AXL at 5 uM preincubated for 20 mins followed by [33P]-ATP addition measured after 2 hrs by Hot-Spot kinase assay; summary of the method: as §2
[12] = molecular target: Tyrosine-protein kinase Lck (Homo sapiens) (UniProt P06239); test: Inhibition of GST-tagged human LCK at 5 uM preincubated for 20 mins followed by [33P]-ATP addition measured after 2 hrs by Hot-Spot kinase assay; summary of the method: as §2
[13] = molecular target: Vascular endothelial growth factor receptor 2 (Homo sapiens) (UniProt P35968); test: Inhibition of GST-tagged human KDR at 5 uM preincubated for 20 mins followed by [33P]-ATP addition measured after 2 hrs by Hot-Spot kinase assay; summary of the method: as §2
[14] = molecular target: Angiopoietin-1 receptor (Homo sapiens) (UniProt Q02763); test: Inhibition of GST-tagged human TIE2 at 5 uM preincubated for 20 mins followed by [33P]-ATP addition measured after 2 hrs by Hot-Spot kinase assay; summary of the method: as §2
[15] = molecular target: Receptor-type tyrosine-protein kinase FLT3 (Homo sapiens) (UniProt P36888); test: Inhibition of GST-tagged human FLT3 at 5 uM preincubated for 20 mins followed by [33P]-ATP addition measured after 2 hrs by Hot-Spot kinase assay; summary of the method: as §2
[16] = molecular target: T1, Hepatocyte growth factor receptor; test: Inhibition of HGF-induced c-MET phosphorylation at Tyr1234/1235 in human MKN45 cells after 1 hr by Western blot analysis; format: cell-based
Summary of the method: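 MKN45 cells were plated at 2x10^4 per well in RPMI-1640 with 10% FPS and treated with a range of doses for 1 h. Lysis was in ice-cold RIPA with protease inhibitors. Lysate holding 30 µg protein (BCA) was run on SDS-PAGE and blotted to PVDF. Membranes were blocked in 5% skim milk, given primary antibody overnight at 4 °C, then HRP secondary for 1 h at room temperature, and read by ECL.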

[17] = molecular target: Vascular endothelial growth factor receptor 1 (Homo sapiens) (UniProt P17948); test: Inhibition of GST-tagged human FLT1 at 5 uM preincubated for 20 mins followed by [33P]-ATP addition measured after 2 hrs by Hot-Spot kinase assay; summary of the method: as §2
[18] = molecular target: Proto-oncogene tyrosine-protein kinase receptor Ret (Homo sapiens) (UniProt P07949); test: Inhibition of GST-tagged human RET at 5 uM preincubated for 20 mins followed by [33P]-ATP addition measured after 2 hrs by Hot-Spot kinase assay; summary of the method: as §2
[19] = molecular target: Tyrosine-protein kinase ABL1 (Homo sapiens) (UniProt P00519); test: Inhibition of GST-tagged human ABL1 at 5 uM preincubated for 20 mins followed by [33P]-ATP addition measured after 2 hrs by Hot-Spot kinase assay; summary of the method: as §2
[20] = molecular target: T2, Receptor-type tyrosine-protein kinase FLT3 (Homo sapiens, UniProt P36888); test: Inhibition of GST-tagged human FLT3 preincubated for 20 mins followed by [33P]-ATP addition measured after 2 hrs by Hot-Spot kinase assay; summary of the method: as §2
T2 sequence (P36888 whole entry): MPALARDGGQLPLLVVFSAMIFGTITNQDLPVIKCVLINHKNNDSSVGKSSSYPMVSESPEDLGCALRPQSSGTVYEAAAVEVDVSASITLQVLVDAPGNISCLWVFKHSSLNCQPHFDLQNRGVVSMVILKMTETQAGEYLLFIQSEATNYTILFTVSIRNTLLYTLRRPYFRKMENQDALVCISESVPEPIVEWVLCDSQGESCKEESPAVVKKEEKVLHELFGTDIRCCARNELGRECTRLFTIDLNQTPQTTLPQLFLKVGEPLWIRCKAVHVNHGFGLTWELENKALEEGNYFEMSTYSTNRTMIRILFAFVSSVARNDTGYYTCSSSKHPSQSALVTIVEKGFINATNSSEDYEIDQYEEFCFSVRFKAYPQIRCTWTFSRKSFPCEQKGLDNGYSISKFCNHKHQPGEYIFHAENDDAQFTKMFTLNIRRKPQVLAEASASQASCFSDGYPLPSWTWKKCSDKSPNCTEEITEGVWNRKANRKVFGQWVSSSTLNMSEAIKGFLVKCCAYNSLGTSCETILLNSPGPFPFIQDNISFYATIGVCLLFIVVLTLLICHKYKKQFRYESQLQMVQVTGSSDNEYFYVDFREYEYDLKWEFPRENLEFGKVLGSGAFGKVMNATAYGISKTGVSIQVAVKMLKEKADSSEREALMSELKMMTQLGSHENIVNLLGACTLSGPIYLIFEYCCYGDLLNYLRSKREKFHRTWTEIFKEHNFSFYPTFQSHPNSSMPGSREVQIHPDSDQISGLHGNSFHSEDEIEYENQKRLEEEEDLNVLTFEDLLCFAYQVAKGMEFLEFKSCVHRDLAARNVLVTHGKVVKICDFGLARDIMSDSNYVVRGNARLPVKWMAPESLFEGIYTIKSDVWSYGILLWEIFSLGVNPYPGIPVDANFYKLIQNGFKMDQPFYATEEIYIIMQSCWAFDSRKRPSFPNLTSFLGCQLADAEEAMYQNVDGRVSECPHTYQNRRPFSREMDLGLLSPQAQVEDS

T1 sequence (P08581 whole entry): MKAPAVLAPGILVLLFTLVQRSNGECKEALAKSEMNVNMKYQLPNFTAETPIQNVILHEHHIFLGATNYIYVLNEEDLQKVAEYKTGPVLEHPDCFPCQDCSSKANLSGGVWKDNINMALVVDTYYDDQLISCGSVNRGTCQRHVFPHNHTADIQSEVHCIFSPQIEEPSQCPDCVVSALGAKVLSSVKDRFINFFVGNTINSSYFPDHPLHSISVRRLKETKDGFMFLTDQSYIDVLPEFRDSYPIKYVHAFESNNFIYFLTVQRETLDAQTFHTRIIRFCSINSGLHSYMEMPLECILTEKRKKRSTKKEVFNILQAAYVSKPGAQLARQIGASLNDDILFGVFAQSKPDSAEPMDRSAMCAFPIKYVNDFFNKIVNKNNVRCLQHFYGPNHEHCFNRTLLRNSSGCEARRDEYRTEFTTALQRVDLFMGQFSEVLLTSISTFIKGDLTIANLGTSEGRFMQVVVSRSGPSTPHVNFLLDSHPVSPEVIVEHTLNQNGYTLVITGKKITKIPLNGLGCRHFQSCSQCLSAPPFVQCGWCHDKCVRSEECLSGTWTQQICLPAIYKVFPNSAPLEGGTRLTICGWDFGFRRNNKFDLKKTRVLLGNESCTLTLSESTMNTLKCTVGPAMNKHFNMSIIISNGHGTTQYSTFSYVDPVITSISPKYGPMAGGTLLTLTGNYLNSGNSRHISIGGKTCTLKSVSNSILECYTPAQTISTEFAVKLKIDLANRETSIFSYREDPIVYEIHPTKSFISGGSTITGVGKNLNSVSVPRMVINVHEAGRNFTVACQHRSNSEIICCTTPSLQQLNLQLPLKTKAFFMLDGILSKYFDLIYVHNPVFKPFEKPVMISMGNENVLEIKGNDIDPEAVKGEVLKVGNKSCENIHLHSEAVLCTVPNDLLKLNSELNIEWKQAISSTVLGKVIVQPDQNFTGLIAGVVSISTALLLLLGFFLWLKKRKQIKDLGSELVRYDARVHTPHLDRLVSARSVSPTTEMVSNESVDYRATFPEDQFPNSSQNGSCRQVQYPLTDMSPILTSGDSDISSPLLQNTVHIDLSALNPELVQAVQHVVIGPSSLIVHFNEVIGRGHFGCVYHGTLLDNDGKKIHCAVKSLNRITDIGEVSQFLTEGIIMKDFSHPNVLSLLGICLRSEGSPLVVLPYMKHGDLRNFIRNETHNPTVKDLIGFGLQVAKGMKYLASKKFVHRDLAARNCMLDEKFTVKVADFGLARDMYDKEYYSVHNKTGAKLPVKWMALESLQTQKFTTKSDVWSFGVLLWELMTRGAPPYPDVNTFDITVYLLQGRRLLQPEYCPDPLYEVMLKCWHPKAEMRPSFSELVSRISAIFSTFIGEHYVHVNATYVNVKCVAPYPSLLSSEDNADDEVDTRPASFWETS
Sequence of Mast/stem cell growth factor receptor Kit (Homo sapiens) (P10721 whole entry): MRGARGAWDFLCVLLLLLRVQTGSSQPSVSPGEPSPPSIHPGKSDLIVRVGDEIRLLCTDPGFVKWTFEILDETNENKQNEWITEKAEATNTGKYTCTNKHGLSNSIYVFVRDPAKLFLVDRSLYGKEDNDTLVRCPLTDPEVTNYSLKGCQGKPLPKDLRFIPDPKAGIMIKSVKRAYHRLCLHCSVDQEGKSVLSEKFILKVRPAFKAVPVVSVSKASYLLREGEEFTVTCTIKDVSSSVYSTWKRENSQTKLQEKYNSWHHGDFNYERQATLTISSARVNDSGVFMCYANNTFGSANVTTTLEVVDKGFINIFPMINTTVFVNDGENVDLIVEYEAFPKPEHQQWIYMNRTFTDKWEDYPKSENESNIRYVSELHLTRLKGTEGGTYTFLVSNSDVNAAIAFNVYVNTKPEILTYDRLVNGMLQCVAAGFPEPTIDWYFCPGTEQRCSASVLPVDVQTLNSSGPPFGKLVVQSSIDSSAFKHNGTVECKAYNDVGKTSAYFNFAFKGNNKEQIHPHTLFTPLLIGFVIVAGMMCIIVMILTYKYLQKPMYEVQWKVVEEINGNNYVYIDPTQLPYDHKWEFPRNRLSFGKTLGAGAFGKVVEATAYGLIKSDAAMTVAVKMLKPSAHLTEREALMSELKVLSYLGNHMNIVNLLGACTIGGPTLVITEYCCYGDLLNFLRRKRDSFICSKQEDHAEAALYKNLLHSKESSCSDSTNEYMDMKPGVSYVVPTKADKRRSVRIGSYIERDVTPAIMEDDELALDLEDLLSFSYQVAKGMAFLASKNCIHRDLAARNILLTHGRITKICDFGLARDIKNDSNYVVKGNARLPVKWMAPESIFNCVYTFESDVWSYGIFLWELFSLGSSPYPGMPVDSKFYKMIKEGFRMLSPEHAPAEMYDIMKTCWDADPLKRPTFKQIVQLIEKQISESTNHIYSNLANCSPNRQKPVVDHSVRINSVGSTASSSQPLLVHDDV
Sequence of Vascular endothelial growth factor receptor 2 (Homo sapiens) (P35968 whole entry): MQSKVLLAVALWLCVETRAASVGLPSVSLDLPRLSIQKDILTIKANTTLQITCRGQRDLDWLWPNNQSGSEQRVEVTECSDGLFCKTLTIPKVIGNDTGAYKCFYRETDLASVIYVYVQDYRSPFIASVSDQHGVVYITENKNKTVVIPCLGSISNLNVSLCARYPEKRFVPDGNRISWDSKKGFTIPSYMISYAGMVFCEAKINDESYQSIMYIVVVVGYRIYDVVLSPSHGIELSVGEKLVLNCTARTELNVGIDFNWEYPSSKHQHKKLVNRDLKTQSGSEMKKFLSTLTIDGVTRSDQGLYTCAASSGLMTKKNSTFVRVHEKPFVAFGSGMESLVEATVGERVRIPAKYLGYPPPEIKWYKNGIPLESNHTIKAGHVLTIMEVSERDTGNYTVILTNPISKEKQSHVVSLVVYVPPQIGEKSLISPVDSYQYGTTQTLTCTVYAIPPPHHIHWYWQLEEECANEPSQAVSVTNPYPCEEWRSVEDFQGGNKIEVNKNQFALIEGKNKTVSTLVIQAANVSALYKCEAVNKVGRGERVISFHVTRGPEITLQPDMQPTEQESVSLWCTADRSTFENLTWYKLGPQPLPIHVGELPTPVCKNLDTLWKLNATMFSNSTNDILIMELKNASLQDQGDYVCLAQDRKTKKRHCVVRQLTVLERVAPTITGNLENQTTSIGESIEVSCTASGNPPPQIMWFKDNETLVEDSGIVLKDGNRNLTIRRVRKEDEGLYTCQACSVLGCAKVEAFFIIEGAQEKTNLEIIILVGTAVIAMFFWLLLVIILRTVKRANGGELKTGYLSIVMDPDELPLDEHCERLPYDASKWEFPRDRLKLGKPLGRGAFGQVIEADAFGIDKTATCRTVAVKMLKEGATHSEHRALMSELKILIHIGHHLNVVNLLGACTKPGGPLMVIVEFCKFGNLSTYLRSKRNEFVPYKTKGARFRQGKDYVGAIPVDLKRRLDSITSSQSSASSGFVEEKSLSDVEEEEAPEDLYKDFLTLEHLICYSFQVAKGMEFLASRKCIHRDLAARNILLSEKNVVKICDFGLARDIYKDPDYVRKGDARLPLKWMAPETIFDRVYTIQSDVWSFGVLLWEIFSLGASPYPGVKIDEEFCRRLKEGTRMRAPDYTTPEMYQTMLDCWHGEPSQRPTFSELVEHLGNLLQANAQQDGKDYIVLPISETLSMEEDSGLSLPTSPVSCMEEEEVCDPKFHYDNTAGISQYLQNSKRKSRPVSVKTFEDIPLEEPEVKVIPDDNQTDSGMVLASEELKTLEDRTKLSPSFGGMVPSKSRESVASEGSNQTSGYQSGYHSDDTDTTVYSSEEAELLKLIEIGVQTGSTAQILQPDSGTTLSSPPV
Sequence of Vascular endothelial growth factor receptor 1 (Homo sapiens) (P17948 whole entry): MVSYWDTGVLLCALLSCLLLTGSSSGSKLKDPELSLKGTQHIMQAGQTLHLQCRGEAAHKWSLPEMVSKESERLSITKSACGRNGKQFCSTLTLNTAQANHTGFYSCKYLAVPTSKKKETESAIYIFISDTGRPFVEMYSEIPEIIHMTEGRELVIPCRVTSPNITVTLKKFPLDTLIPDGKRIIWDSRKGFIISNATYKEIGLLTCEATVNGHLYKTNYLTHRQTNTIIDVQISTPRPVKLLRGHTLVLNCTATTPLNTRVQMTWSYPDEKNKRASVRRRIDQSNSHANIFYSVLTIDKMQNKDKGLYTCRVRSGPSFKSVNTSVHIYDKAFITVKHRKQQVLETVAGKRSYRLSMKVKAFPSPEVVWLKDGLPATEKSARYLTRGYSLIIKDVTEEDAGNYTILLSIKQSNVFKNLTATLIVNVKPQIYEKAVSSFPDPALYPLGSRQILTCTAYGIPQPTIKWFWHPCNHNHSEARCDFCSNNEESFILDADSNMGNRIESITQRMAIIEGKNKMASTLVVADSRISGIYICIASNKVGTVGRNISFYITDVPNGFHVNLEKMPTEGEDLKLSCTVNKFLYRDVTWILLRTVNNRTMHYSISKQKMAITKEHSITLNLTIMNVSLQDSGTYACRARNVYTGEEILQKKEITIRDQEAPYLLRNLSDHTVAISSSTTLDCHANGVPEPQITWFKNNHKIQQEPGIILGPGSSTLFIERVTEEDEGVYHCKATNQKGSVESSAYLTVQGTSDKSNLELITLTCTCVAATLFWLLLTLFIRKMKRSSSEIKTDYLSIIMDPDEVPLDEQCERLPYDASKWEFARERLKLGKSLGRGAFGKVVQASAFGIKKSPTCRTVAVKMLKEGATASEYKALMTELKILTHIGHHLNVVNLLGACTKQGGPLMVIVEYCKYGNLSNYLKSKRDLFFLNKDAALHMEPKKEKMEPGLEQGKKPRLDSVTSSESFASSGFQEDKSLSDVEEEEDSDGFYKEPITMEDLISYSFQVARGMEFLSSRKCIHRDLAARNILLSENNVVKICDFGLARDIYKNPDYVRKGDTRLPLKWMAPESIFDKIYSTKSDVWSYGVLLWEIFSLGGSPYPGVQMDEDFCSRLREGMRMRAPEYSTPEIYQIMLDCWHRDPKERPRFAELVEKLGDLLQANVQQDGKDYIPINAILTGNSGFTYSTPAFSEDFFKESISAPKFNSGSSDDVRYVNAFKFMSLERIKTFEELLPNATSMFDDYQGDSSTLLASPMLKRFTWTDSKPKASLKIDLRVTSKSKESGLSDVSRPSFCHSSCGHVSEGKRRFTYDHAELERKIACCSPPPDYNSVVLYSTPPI

IC50 [1] [nM]	Structure (SMILES)	Activity (SNU-5) [%]	Activity (EBC-1 [2]) [%]	IC50 (EBC-1 [3]) [nM]	Activity (MKN-45 [4]) [%]	Activity (MKN-45 [5]) [%]	Activity (EBC-1 [6]) [%]	also measured
> 10000	Cn1cc(-c2nn3c(Cc4ccc(OCCN5CCOCC5)cc4)nnc3s2)cn1							
	C[C@@H](Oc1cc(-c2cnn(C3CCNCC3)c2)cnc1N)c1c(Cl)ccc(F)c1Cl [CRIZOTINIB]	80	94.4	39	77.7	82.6	93.1	
	COCCn1ccc(-c2nn3c(COc4ccnc5cc(OC)ccc45)nnc3s2)c1	46.1	78.6	327	73	71.1	89	
	COc1cccc(-c2nn3c(COc4ccnc5cc(OC)ccc45)nnc3s2)c1	65.7	85.4	472	66.6	37.8	91.5	
	COc1ccc2c(OCc3nnc4sc(-c5cc(F)c(F)c(F)c5)nn34)ccnc2c1	44.7	84.5	403	29.8		89.3	
> 10000	O=C(Oc1ccc(Cc2nnc3sc(-c4cc5ccccc5[nH]4)nn23)cc1)c1cc2ccccc2[nH]1							
	COc1ccc(-c2nn3c(COc4ccnc5cc(OC)ccc45)nnc3s2)cc1	74.5	85.2	161	72	76.4	89.1	
	COc1ccc2c(OCc3nnc4sc(-c5ccc[nH]5)nn34)ccnc2c1	72.4	83.7	149	76.8	79.3	80.5	
	COc1ccc2c(OCc3nnc4sc(-c5cc6ccccc6n5C)nn34)ccnc2c1	67.7	87	313	74.1	60.8	91.6	
79.3	COc1ccc(Cc2nnc3sc(-c4cc5ccccc5[nH]4)nn23)cc1	70.2	87.3	107	76.3	78.1	86.5	
> 10000	CNC(=O)COc1ccc(Cc2nnc3sc(-c4cnn(C)c4)nn23)cc1							
> 10000	CN(C)C(=O)COc1ccc(Cc2nnc3sc(-c4cnn(C)c4)nn23)cc1							
	COc1ccc2c(OCc3nnc4sc(-c5cc6cc(F)ccc6[nH]5)nn34)ccnc2c1	54.4	42.3		47.7			
2.02	COc1ccc2c(OCc3nnc4sc(-c5cnn(C)c5)nn34)ccnc2c1	68.7	84.4	88	71.9	73.6	90.9	inhibition [7]: -1.59%; inhibition [8]: 10.9%; inhibition [9]: -3.29%; inhibition [10]: 0.04%; inhibition [11]: 11.1%; inhibition [12]: -0.81%; inhibition [13]: -3.93%; inhibition [14]: -7.71%; inhibition [15]: 69.7%; inhibition [16]: Dose-dependent effect; inhibition [17]: 0.28%; inhibition [18]: -0.73%; inhibition [19]: 14.9%; IC50 [20]: 1370 nM
	COc1ccc2c(OCc3nnc4sc(-c5ccn(C6CCCC6)c5)nn34)ccnc2c1	42	72.1		47.6		41.3	
	COc1ccc2[nH]c(-c3nn4c(COc5ccnc6cc(OC)ccc56)nnc4s3)cc2c1	60	84	85.6	61.2	75.3	82.2	
	COc1ccc2c(OCc3nnc4sc(-c5cc[nH]c5)nn34)ccnc2c1	71.5	85.9	353	70.5	71.1	90.6	
> 10000	Cn1cc(C(=O)Oc2ccc(Cc3nnc4sc(-c5cnn(C)c5)nn34)cc2)cn1							
	COc1ccc2c(OCc3nnc4sc(-c5ccn(CC6CC6)c5)nn34)ccnc2c1	52.2	75.9	351	66.6	41.1	87.2	
	COc1ccc2c(OCc3nnc4sc(-c5cccn5C)nn34)ccnc2c1	14.5	86.3		28.1		7.4	
	COc1ccc2c(OCc3nnc4sc(-c5ccc(F)cc5)nn34)ccnc2c1	65.8	83.1	187	71	68.5	89.4	
	COc1ccc2c(OCc3nnc4sc(-c5ccncc5)nn34)ccnc2c1	65.7	83.7	289	73	73.8	91.6	
	COc1ccc2c(OCc3nnc4sc(-c5cccc(F)c5)nn34)ccnc2c1	66.3	81.4	504	71.3	13.2	86.7	
